# Reference: ChEMBL document CHEMBL2046398, “Optimization of (2,3-dihydro-1-benzofuran-3-yl)acetic acids: discovery of a non-free fatty acid-like, highly bioavailable G protein-coupled receptor 40/free fatty acid receptor 1 agonist as a glucose-dependent insulinotropic agent” (J Med Chem, 2012)
# The source made the active and inactive calls. The rule behind the calls is not given here.
# Columns and labels:
# [1] = target: Free fatty acid receptor 1 (Rattus norvegicus, UniProt Q8K3T4); assay: Displacement of 3-[4-({2',6'-dimethyl-6-[(4-[3H])-phenylmethoxy]biphenyl-3-yl}methoxy)phenyl]propanoic acid from rat GPR40 expressed in CHO cells after 90 mins by liquid scintillation counting in the presence of 0.2%BSA; format: cell-based
# Chain of Free fatty acid receptor 1 (Rattus norvegicus, UniProt Q8K3T4) (Q8K3T4 whole entry): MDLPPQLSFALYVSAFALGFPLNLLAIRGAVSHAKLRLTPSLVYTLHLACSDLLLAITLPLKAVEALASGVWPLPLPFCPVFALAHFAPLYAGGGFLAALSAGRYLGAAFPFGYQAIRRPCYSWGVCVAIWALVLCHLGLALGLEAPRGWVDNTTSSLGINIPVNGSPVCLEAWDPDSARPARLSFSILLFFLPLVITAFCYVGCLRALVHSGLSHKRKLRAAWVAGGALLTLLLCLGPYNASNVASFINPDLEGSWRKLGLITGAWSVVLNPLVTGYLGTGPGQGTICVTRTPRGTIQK
# Procedure, shortened: (§1)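 Membranes came from CHO lines stably expressing human or rat GPR40/FFA1. Assay buffer was 25 mmol/L Tris-HCl pH 7.5 with 5 mmol/L EDTA, protease inhibitors, 0.05% CHAPS and 0.2% fatty-acid-free BSA. Compounds competed with 2 or 6 nmol/L tritiated phenylpropanoic acid ligand for 90 min at room temperature. Bound ligand was filtered and counted by scintillation. Nonspecific binding used 10 μmol/L unlabeled ligand. IC50 was converted to Ki by Cheng–Prusoff using the measured Kd.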
# [2] = target: T1, Free fatty acid receptor 1 (Homo sapiens, UniProt O14842); assay: Agonist activity at human GP40 receptor expressed in CHO cells assessed as increase in intracellular calcium level for 90 secs by FLIPR assay in the presence of 0.1% BSA; format: functional, cell-based
# T1 sequence (O14842 whole entry): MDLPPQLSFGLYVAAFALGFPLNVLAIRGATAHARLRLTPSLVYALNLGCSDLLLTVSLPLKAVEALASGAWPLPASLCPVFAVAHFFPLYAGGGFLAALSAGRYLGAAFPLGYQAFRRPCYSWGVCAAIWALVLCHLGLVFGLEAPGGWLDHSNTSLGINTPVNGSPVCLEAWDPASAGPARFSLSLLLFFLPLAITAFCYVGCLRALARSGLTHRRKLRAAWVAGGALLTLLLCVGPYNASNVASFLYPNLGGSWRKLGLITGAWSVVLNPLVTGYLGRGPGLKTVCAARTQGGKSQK
# [3] = system: Rattus norvegicus; assay: Insulinotropic activity in po dosed fasted Wistar fatty rat assessed as […] administered 4 hr prior to glucose-challenge by oral glucose tolerance test relative to vehicle control; format: functional
# Procedure, shortened: (§2)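 Female Wistar fatty rats, 12–17 weeks old, were fasted overnight. They were dosed orally with compound in 0.5% methylcellulose 1 h (1 mg/kg) or 4 h (3 mg/kg) before a 1 g/kg oral glucose load. Plasma glucose was sampled to 120 min, n = 6. Effective dose was defined by statistical significance on plasma glucose AUC versus vehicle.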
# [4] = system: HepG2; assay: Induction of apoptosis in human HepG2 cells assessed as caspase 3/7 activity at 30 uM after 1 day by CaspaseGlo assay relative to staurosporine; format: cell-based; conditions: hepg2, 24 h
# Procedure, shortened: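 HepG2 cells were seeded at 2 × 10⁴ cells/well. They were exposed to compounds for 1 day in DMEM with 0.5% FBS, 2 mM L-glutamine and 1 mM pyruvate. Caspase-3/7 was read by Caspase-Glo luminescence, n = 3. Values are % = (RLU compound − RLU 1% DMSO)/(RLU 30 μM staurosporine − RLU 1% DMSO) × 100.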
# [5] = target: T1, Free fatty acid receptor 1; assay: Agonist activity at human GP40 receptor expressed in CHO cells assessed as increase in intracellular calcium level at 10 uM for 90 secs by FLIPR assay in the presence of 0.1% BSA relative to gamma-linolenic acid; format: functional, cell-based
# Procedure, shortened: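 CHO dhfr cells stably expressing human GPR40/FFA1 (NM_005303) plated overnight at 37 °C, 5% CO₂, then loaded 60 min at 37 °C with Fluo 4 AM (2.5 μg/mL), 2.5 mmol/L probenecid and 0.1% fatty acid-free BSA. Ca²⁺ rise after compound addition read on FLIPR Tetra for 90 s. Activity = (test − vehicle)/(10 μM γ-linolenic acid − vehicle) × 100.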
# [6] = Lipophilicity, log D of the compound at pH 7.4 by HPLC analysis; format: physicochemical; conditions: buffer
# Procedure, shortened: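 Log D at pH 7.4 was estimated from HPLC relative retention time against standard compounds.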
# [7] = target: T1, Free fatty acid receptor 1; assay: Displacement of 3-[4-({2',6'-dimethyl-6-[(4-[3H])-phenylmethoxy]biphenyl-3-yl}methoxy)phenyl]propanoic acid from human GPR40 expressed in CHO cells after 90 mins by liquid scintillation counting in the presence of 0.2% BSA; format: cell-based; procedure, shortened: as §1
# [8] = system: Rattus norvegicus; assay: Insulinotropic activity in po dosed fasted Wistar fatty rat assessed as […] administered 1 hr prior to glucose-challenge by oral glucose tolerance test relative to vehicle control; format: functional; procedure, shortened: as §2
SMILES,Ki [1],EC50 [2],ED [3],Activity [4],Efficacy [5],logD [6],Ki [7],ED [8]
Cc1cc(OC2CCN(C)CC2)cc(C)c1-c1cccc(COc2ccc3c(c2)OC[C@H]3CC(=O)O)c1.Cl,66 nM,19 nM,inactive,-1.3%,107%,3.1,8.8 nM,–
CCOCCOc1cc(C)c(-c2cccc(COc3ccc4c(c3)OC[C@@H]4CC(=O)O)c2)c(C)c1,7400 nM,–,–,10.5%,103%,3.86,–,–
Cc1cc(OCC2(O)CCS(=O)(=O)CC2)cc(C)c1-c1cccc(COc2ccc3c(c2)OC[C@H]3CC(=O)O)c1,170 nM,13 nM,3 mg/kg,-1.8%,107%,2.43,24 nM,inactive
Cc1cc(OC2CCS(=O)(=O)CC2)cc(C)c1-c1cccc(COc2ccc3c(c2)OC[C@@H]3CC(=O)O)c1,510 nM,290 nM,–,1.3%,103%,2.84,300 nM,–
Cc1cc(OCCCS(C)(=O)=O)c(F)c(C)c1-c1cccc(COc2ccc3c(c2)OC[C@H]3CC(=O)O)c1,200 nM,16 nM,3 mg/kg,-1.1%,104%,2.68,18 nM,1 mg/kg
Cc1nc(C)c(COc2cc(C)c(-c3cccc(COc4ccc5c(c4)OC[C@H]5CC(=O)O)c3)c(C)c2)s1,360 nM,18 nM,–,23.1%,107%,4.27,12 nM,–
Cc1c(C)c(-c2cccc(COc3ccc4c(c3)OC[C@H]4CC(=O)O)c2)c(C)c(C)c1OCCCS(C)(=O)=O,120 nM,18 nM,–,-1.1%,104%,3.12,33 nM,–
CCS(=O)(=O)CCOc1cc(C)c(-c2cccc(COc3ccc4c(c3)OC[C@H]4CC(=O)O)c2)c(C)c1,170 nM,14 nM,3 mg/kg,-1.3%,107%,2.73,37 nM,–
Cc1cc(OC2CCS(=O)(=O)CC2)cc(C)c1-c1cccc(COc2ccc3c(c2)OCC3CC(=O)O)c1 (racemic),210 nM,39 nM,–,0.4%,103%,2.77,83 nM,–
Cc1cc(OCc2cccc3nccn23)cc(C)c1-c1cccc(COc2ccc3c(c2)OC[C@H]3CC(=O)O)c1,190 nM,17 nM,–,17.7%,107%,3.8,15 nM,–
Cc1cc(OCCCS(C)(=O)=O)cc(C)c1-c1cccc(COc2ccc3c(c2)OC[C@H]3CC(=O)O)c1,–,–,–,-2.1%,–,2.58,–,–
Cc1c(Cl)c(OCCCS(C)(=O)=O)c(Cl)c(C)c1-c1cccc(COc2ccc3c(c2)OC[C@H]3CC(=O)O)c1,59 nM,17 nM,–,16.1%,104%,3.53,12 nM,–
CCOCCOc1cc(C)c(-c2cccc(COc3ccc4c(c3)OC[C@H]4CC(=O)O)c2)c(C)c1,240 nM,–,–,1.5%,103%,3.86,–,–
CCOCCOc1cc(C)c(-c2cccc(COc3ccc4c(c3)OCC4CC(=O)O)c2)c(C)c1 (racemic),300 nM,–,–,3.2%,103%,3.83,–,–
Cc1cc(OC2CCS(=O)(=O)CC2)c(F)c(C)c1-c1cccc(COc2ccc3c(c2)OC[C@H]3CC(=O)O)c1,270 nM,19 nM,–,7.9%,104%,2.95,31 nM,–
Cc1cc(OCCCN2CCCC2=O)cc(C)c1-c1cccc(COc2ccc3c(c2)OC[C@H]3CC(=O)O)c1,170 nM,17 nM,–,3.9%,107%,3.22,31 nM,–
Cc1cc(OC2CCS(=O)(=O)CC2)cc(C)c1-c1cccc(COc2ccc3c(c2)OC[C@H]3CC(=O)O)c1,170 nM,22 nM,3 mg/kg,-2.5%,103%,2.75,36 nM,1 mg/kg
Cc1cc(OCCCS(C)(=O)=O)c(Cl)c(C)c1-c1cccc(COc2ccc3c(c2)OC[C@H]3CC(=O)O)c1,110 nM,16 nM,–,8.3%,104%,3.07,19 nM,–
Cc1c(C)c(-c2cccc(COc3ccc4c(c3)OC[C@H]4CC(=O)O)c2)c(C)c(C)c1OC1CCS(=O)(=O)CC1,400 nM,29 nM,–,12.3%,104%,3.35,40 nM,–
Cc1cc(OCC2(C)COC2)cc(C)c1-c1cccc(COc2ccc3c(c2)OCC3CC(=O)O)c1 (racemic),83 nM,24 nM,–,23.6%,103%,3.86,21 nM,–
Cc1cc(OCC2(C)COC2)cc(C)c1-c1cccc(COc2ccc3c(c2)OC[C@@H]3CC(=O)O)c1,2200 nM,270 nM,–,20.9%,103%,3.88,270 nM,–
CCc1cc(OCCCS(C)(=O)=O)cc(CC)c1-c1cccc(COc2ccc3c(c2)OC[C@H]3CC(=O)O)c1,56 nM,17 nM,–,12.4%,104%,3.17,11 nM,–
Cc1cc(OCC2(C)COC2)cc(C)c1-c1cccc(COc2ccc3c(c2)OC[C@H]3CC(=O)O)c1,110 nM,18 nM,–,21.1%,103%,3.88,25 nM,–
